# Reference: ChEMBL document CHEMBL2311373, “Monocyclic β-lactams as antibacterial agents: facing antioxidant activity of N-methylthio-azetidinones” (2013)
# Calls of active or inactive are those of the source. The calls are words filed in the database; no cut-off is given here.
# Tests used:
# [1] = Antioxidant activity of the compound by voltammetric analysis; type: functional
# [2] = Antioxidant activity assessed as resorcinol equivalent of peroxy radical scavenging activity at pH 2.2 by BR assay; type: functional
# How it was run: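 Briggs-Rauscher oscillating reaction thermostated at 25.0 °C. The resorcinol standard line was checked before each series. Relative antioxidant activity is taken from the sample and resorcinol concentrations that give the same effect.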
# Staphylococcus aureus = test: Antibacterial activity against methicillin-resistant Staphylococcus aureus clinical isolates from cystic fibrosis patients assessed as growth inhibition by CLSI broth microdilution method
# [3] = test system: Radical scavenging activity; test: Antioxidant activity assessed as trolox equivalent of DPPH radical scavenging activity after 15 mins by spectroscopic analysis; type: functional
# How it was run: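 Absorbance at 515 nm of methanolic DPPH radical read before (A₀) and 15 min after (Af) adding sample. Inhibition % = (1 − Af/A₀) × 100. Plots of % inhibition vs concentration were fitted with lines through the origin and compared with the Trolox standard.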
# [4] = Antioxidant activity assessed as trolox equivalent of ABTS radical scavenging activity at pH 7.4 after 6 mins by TEAC assay; type: functional
# How it was run: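 ABTS radical cation preformed with K₂S₂O₈ in PBS, pH 7.4. Diluted radical solution mixed with sample dissolved in DMSO; absorbance at 734 nm read exactly 6 min later at 30.0 °C. A DMSO blank was run, and the Trolox standard was treated the same way and checked before each series. Activity is given as a ratio to Trolox with its standard error.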
# [5] = Antioxidant activity assessed as Fe (II) equivalent of (TPTZ)2Fe3+ reducing activity after 4 mins by FRAP assay; type: functional
# How it was run: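 FRAP reagent made from TPTZ and FeCl₃ in aqueous acetate buffer. Reagent and diluted sample mixed in a cuvette; absorbance of the blue Fe²⁺ complex at 593 nm read exactly 4 min later at 25.0 °C. Four or five sample concentrations tested. Slope of absorbance vs concentration divided by the FeSO₄ standard slope gives activity in mmol equiv Fe²⁺.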
# [6] = test system: Radical scavenging activity; test: Antioxidant activity assessed as trolox equivalent of DPPH radical scavenging activity by spectroscopic analysis; type: functional
Compound,Activity [1],Activity [2],MIC50 (Staphylococcus aureus) [µg/mL],MIC90 (Staphylococcus aureus) [µg/mL],Activity [3],Activity [4],Activity [5],MIC (Staphylococcus aureus) [µg/mL],Activity [6] [µM]
CSN1CCC1=O,inactive,–,–,–,–,–,–,–,–
CSN1C(=O)[C@H]([C@@H](C)O)[C@H]1OC(C)=O,–,inactive,64,> 128,inactive,inactive,inactive,–,–
CSN1C(=O)CC1SC(C)=O (stereo not drawn),–,inactive,16,32,inactive,inactive,inactive,16,–
CSN1C(=O)[C@H]([C@@H](C)O)[C@H]1SC(C)=O,–,inactive,64,128,inactive,inactive,inactive,–,–
CO/N=C(\C(=O)N[C@@H]1C(=O)N2C(C(=O)O)=C(COC(C)=O)CS[C@H]12)c1csc(N)n1 [CEFOTAXIME],–,–,128,> 128,–,–,–,–,–
CO/N=C(\C(=O)N[C@@H]1C(=O)N2C(C(=O)O)=C(CSc3nc(=O)c(O)nn3C)CS[C@H]12)c1csc(N)n1 [CEFTRIAXONE],–,–,8,> 128,–,–,–,–,–
CC(=O)SC1CC(=O)N1 (stereo not drawn),inactive,inactive,32,64,inactive,inactive,inactive,–,–
CCOCOc1c(OC)cc(C(=O)O[C@H](C)[C@H]2C(=O)N(SC)[C@@H]2OC(C)=O)cc1OC,–,0.7 µM,–,–,inactive,inactive,inactive,–,–
CSN1C(=O)C[C@@H]1OC(C)=O,–,inactive,32,64,inactive,inactive,inactive,32,–
COc1cc(C(=O)O[C@H](C)[C@H]2C(=O)N(SC)[C@@H]2OC(C)=O)cc(OC)c1O,–,1.8 µM,64,128,0.0091 mmol,0.037 mmol,0.19 mmol,–,–
CC(O[Si](C)(C)C(C)(C)C)[C@H]1C(=O)N/C1=C\C(=O)Sc1ccccc1 (stereo partly drawn),inactive,–,–,–,–,–,–,–,–
O=C1O[C@H]([C@@H](O)CO)C(O)=C1O,–,–,–,–,–,–,–,–,1100
CSN1C(=O)[C@H]([C@@H](C)OC(=O)c2ccc(O)c(O)c2)[C@H]1OC(C)=O,–,0.38 µM,128,> 128,1.96 mmol,1.23 mmol,1.91 mmol,–,–
VITAMIN E,–,–,–,–,–,–,–,–,500
CSN1C(=O)[C@H]([C@@H](C)OC(=O)/C=C/c2ccc(O)c(O)c2)[C@H]1OC(C)=O,–,1.95 µM,64,64,1.23 mmol,0.98 mmol,1.98 mmol,–,–
